The values below come from ChEMBL document CHEMBL2046325, “Synthesis and SAR-study for novel arylpiperazine derivatives of 5-arylidenehydantoin with α₁-adrenoceptor antagonistic properties” (Bioorg Med Chem, 2012).

Assay [1] concerns the target T1, Adrenergic receptor alpha-1 (Rattus norvegicus, UniProt P15823+P23944+P43140).
T1 sequence (P15823 whole entry): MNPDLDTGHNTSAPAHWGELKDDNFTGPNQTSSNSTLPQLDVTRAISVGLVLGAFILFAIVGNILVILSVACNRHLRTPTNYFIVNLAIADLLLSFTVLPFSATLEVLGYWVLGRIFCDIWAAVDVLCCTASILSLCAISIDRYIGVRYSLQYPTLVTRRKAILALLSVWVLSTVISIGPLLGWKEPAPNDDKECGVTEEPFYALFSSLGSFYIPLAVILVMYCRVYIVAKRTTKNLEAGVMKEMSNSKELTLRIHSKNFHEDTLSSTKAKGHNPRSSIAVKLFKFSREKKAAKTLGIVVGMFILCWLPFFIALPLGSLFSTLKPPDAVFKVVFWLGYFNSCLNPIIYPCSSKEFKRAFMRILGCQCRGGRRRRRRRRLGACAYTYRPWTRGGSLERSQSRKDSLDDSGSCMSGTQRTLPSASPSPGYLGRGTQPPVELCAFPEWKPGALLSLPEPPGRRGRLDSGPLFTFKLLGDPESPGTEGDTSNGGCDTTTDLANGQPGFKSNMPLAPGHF
T1 sequence (P23944 whole entry): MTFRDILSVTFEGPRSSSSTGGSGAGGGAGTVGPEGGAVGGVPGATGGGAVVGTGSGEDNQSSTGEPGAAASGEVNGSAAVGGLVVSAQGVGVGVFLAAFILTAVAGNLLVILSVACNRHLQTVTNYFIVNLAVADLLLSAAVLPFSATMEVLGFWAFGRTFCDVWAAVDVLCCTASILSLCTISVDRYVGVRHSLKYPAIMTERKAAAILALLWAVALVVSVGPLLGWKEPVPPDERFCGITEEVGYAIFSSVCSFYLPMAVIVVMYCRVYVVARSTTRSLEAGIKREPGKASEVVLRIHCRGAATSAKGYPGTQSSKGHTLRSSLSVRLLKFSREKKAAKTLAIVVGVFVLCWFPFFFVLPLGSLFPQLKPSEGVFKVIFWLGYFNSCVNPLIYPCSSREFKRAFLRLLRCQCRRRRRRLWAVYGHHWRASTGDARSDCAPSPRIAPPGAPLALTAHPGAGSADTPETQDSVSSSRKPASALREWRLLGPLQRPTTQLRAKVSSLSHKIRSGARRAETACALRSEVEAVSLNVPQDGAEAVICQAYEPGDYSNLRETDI
T1 sequence (P43140 whole entry): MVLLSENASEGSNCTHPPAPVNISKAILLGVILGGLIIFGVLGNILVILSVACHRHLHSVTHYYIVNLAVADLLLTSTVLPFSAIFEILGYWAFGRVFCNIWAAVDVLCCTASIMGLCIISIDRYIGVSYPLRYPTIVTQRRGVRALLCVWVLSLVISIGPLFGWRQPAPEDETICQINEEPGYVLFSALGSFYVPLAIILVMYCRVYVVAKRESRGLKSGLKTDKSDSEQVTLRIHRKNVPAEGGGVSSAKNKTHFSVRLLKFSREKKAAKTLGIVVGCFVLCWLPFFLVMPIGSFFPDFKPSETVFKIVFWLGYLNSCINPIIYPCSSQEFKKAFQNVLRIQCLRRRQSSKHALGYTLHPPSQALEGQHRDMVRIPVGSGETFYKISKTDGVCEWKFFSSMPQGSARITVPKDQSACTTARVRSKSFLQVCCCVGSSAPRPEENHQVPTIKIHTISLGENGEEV
The assay can be described thus: Displacement of [3H]prazosin from alpha1 adrenoceptor in rat cerebral cortex after 30 mins by beta scintillation counting. It is filed as tissue-based. In outline: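 Rat cerebral cortex homogenized in 50 mM Tris-HCl, pH 7.6, centrifuged twice at 20000 × g and resuspended at 10 mg wet weight/ml. Tissue incubated with [3H]-prazosin (19.5 Ci/mmol) and test compound for 30 min at 25 °C. Samples filtered on GF/B and counted by scintillation; three-parameter logistic fit of percent binding.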
For orientation: Displacement assays read how much labelled ligand stays bound in the presence of the test substance.

In assay [2] the target is Adrenergic receptor alpha-1 (Rattus norvegicus) (UniProt P15823+P23944+P43140). The assay can be described thus: Antagonist activity at alpha1 adrenoceptor in Wistar rat denuded thoracic aorta rings assessed as inhibition of phenylephrine-induced contraction after 20 mins. It is filed as functional, tissue-based. The procedure, abridged:
(§1)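 Male Wistar rats (200-350 g) anaesthetised with thiopental sodium (75 mg/kg ip). Endothelium-denuded thoracic aortic rings, about 4 mm, held in Krebs-Henseleit at 37 °C, pH 7.4, gassed O2/CO2 19:1. Cumulative phenylephrine curves run over 3×10⁻⁹–3×10⁻⁶ M, before and after 20 min with one antagonist concentration per ring (3–4 levels), 60 min recovery between curves. Schild pA2 used if slope is unity, otherwise pKB; ≥5 experiments.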

Assay [3] deals with T1, Adrenergic receptor alpha-1. The assay can be described thus: Competitive antagonist activity at alpha1 adrenoceptor in Wistar rat denuded thoracic aorta rings assessed as inhibition of phenylephrine-induced contractions after 20 mins. It is filed as functional, tissue-based. In outline:
as §1

Usually Ki stands for the dissociation constant of the complex between target and ligand, obtained from inhibition or displacement. A higher Ki goes with lower affinity. For orientation: pKb means the negative decadic logarithm of the Kb, by convention in mol/L. As usually defined, the pA2 is a measure of antagonist potency on a negative log scale.

Molecules are shown by their SMILES.

In assay [1], `Cl.O=C1N/C(=C\c2ccc(Cl)cc2)C(=O)N1CC(O)CN1CCN(c2ccccc2)CC1` (racemic) showed a Ki of 3700 nM.

In assay [1], `COc1ccccc1N1CCN(CC(O)CN2C(=O)N/C(=C\c3ccc(N(C)C)cc3)C2=O)CC1.Cl` (racemic) showed a Ki of 834.9 nM.

In assay [1], `COc1cccc(/C=C2\NC(=O)N(CC(O)CN3CCN(c4ccccc4)CC3)C2=O)c1OC.Cl` (racemic) had a Ki of 318.8 nM.

Compound `COc1ccccc1N1CCN(CC(O)CN2C(=O)N/C(=C\c3ccccc3)C2=O)CC1.Cl` (racemic) gave a Ki in assay [1] of 285.9 nM.

Take `CCOc1ccccc1N1CCN(CC(O)CN2C(=O)N/C(=C\c3ccc(OC)cc3OC)C2=O)CC1.Cl` (racemic): in assay [1], the Ki is listed as 231 nM.

For the compound `COc1ccc(/C=C2\NC(=O)N(CC(O)CN3CCN(c4ccccc4)CC3)C2=O)cc1OC.Cl` (racemic), in assay [1], the inhibitory constant (Ki) is 197.6 nM.

`CCOc1ccccc1N1CCN(CC(O)CN2C(=O)N/C(=C\c3ccccc3)C2=O)CC1.Cl` (racemic): in assay [1], the Ki stood at 91.4 nM. In addition, in assay [2], the inhibition entry is “Dose-dependent effect” and the negative logarithm of the Kb (pKb) was found to be 7.66.

The compound `COc1ccccc1N1CCN(CC(O)CN2C(=O)N/C(=C\c3ccc(Cl)cc3)C2=O)CC1.Cl` (racemic) had a Ki in assay [1] of 86.3 nM. In assay [2], the inhibition entry is “Dose-dependent effect” and the pKb is 7.58.

As to `CCOc1ccccc1N1CCN(CC(O)CN2C(=O)N/C(=C\c3cccc(OC)c3OC)C2=O)CC1.Cl` (racemic), in assay [1], the Ki was found to be 72.1 nM. For the same compound, in assay [2], the inhibition entry is “Dose-dependent effect” and the pKb was found to be 7.53.

In assay [1], `COc1ccccc1N1CCN(CC(O)CN2C(=O)N/C(=C\c3cccc(OC)c3OC)C2=O)CC1.Cl` (racemic) came in with a Ki of 70 nM. Further, in assay [3], the pA2 is recorded as 7.55. In addition, the inhibition entry in assay [2] was “Dose-dependent effect”.

Consider `CCOc1ccccc1N1CCN(CC(O)CN2C(=O)N/C(=C\c3ccc(Cl)cc3)C2=O)CC1.Cl` (racemic), for which the Ki in assay [1] was 59.1 nM. Moreover, in assay [2], the inhibition entry was “Dose-dependent effect” and the negative logarithm of the Kb (pKb) was 9.01.

Consider `COc1ccc(/C=C2\NC(=O)N(CC(O)CN3CCN(c4ccccc4OC)CC3)C2=O)c(OC)c1.Cl` (racemic), for which the Ki in assay [1] turned out to be 52.2 nM. Further, in assay [2], the inhibition result is “Dose-dependent effect” and the pKb stood at 8.95.

In the case of `COc1ccc(/C=C2\NC(=O)N(CC(O)CN3CCN(c4ccccc4OC)CC3)C2=O)cc1OC.Cl` (racemic), the Ki in assay [1] worked out at 44.5 nM. Also, the pA2 in assay [3] is given as 7.56. Further, the inhibition result in assay [2] was “Dose-dependent effect”.

Compound `CCOc1ccccc1N1CCN(CC(O)CN2C(=O)N/C(=C\c3ccc(N(C)C)cc3)C2=O)CC1.Cl` (racemic) yielded a Ki in assay [1] of 8700 nM.
